Experimental findings from ChEMBL document CHEMBL1124257, “An examination of O-2-isocephems as orally absorbable antibiotics” (J Med Chem, 1988) are described below.

Values after ≈ are worked out from the molar mass of the structure shown.

Series [1] deals with Escherichia coli. Nature of the series: Minimum inhibitory concentration (MIC) […] against Escherichia coli. It is filed as functional. The conditions noted are these: Escherichia coli; read-out: MIC. An outline of the steps:
(§1)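 For each organism, an overnight culture was grown in Mueller-Hinton broth at 37 °C. Twofold microtiter dilutions in Nutrient Broth covered 0.005–125 µg/mL. Each well received about 10^4 organisms, and plates were incubated 18 h at 37 °C. MIC was the lowest concentration giving no visible growth.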

The test system of series [2] is Escherichia coli. Nature of the series: Protective dose (PD50) against Escherichia coli infected mice. It is filed as functional. The conditions noted are these: read-out: PD50. An outline of the steps: (§2)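 Male Swiss-Webster mice (20 ± 2 g) were challenged intraperitoneally with enough bacteria to kill untreated controls within 72 h. Drug was given orally by gavage twice: at 0 and 2 h after E. coli challenge, or at 1 and 3.5 h after S. pneumoniae challenge. PD50 is the dose in mg/kg per dose that protects 50% of animals.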

Series [3] concerns Streptococcus pneumoniae. Nature of the series: Minimum inhibitory concentration (MIC) […] against Streptococcus pneumoniae. The class given is functional. The settings on record: Streptococcus pneumoniae; read-out: MIC. An outline of the steps: as §1
Another series has as its system Proteus mirabilis. Nature of the series: Minimum inhibitory concentration (MIC) against Proteus mirabilis by 2-fold microdilution technique. It is filed as functional. The conditions noted are these: Proteus mirabilis; read-out: MIC. An outline of the steps:
as §1
Background: In broth dilution the organism is exposed to a series of concentrations in liquid medium.

The test system of the next series is Haemophilus influenzae. Nature of the series: Minimum inhibitory concentration (MIC) against Haemophilus influenzae by 2-fold microdilution technique. It is filed as functional. The conditions noted are these: Haemophilus influenzae; read-out: MIC. The procedure, abridged:
as §1

Series [4] deals with Streptococcus pneumoniae. Nature of the series: Protective dose (PD50) against Streptococcus pneumoniae infected mice. The class given is functional. The settings on record: Streptococcus pneumoniae; read-out: PD50. An outline of the steps:
as §2

Series [5] relates to Streptococcus pneumoniae. Nature of the series: Minimum inhibitory concentration (MIC) against Streptococcus pneumoniae by 2-fold microdilution technique. It is filed as functional. The settings on record: Streptococcus pneumoniae; read-out: MIC. The procedure, abridged:
as §1

In series [6] the test system is Escherichia coli. Nature of the series: Minimum inhibitory concentration (MIC) against Escherichia coli by 2-fold microdilution technique. The class given is functional. The conditions noted are these: Escherichia coli; read-out: MIC. An outline of the steps:
as §1

The test system of a further series is Staphylococcus aureus. Nature of the series: Minimum inhibitory concentration (MIC) against Staphylococcus aureus by 2-fold microdilution technique. The settings on record: Staphylococcus aureus; read-out: MIC. The class given is functional. The procedure, abridged:
as §1

The test system of the next series is Enterococcus faecalis. Nature of the series: Minimum inhibitory concentration (MIC) against Streptococcus faecalis by 2-fold microdilution technique. The class given is functional. The settings on record: Enterococcus faecalis; read-out: MIC. The procedure, abridged: as §1
The next series relates to Klebsiella pneumoniae. Nature of the series: Minimum inhibitory concentration (MIC) against Klebsiella pneumoniae by 2-fold microdilution technique. It is filed as functional. The settings on record: Klebsiella pneumoniae; read-out: MIC. The procedure, abridged:
as §1

Another series relates to Streptococcus pyogenes. Nature of the series: Minimum inhibitory concentration (MIC) against Streptococcus pyogenes by 2-fold microdilution technique. It is filed as functional. The conditions noted are these: Streptococcus pyogenes; read-out: MIC. An outline of the steps:
as §1

A short description of series [7]: Cmax was measured in mice after an oral dose of 50 mg/kg. It is filed as ADME, organism-based. On the set-up: dose 50 mg/kg, route oral. The settings on record: mouse, in vivo. The procedure, abridged: (§3)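 Male Swiss-Webster mice (20 ± 2 g) were given a single 50 mg/kg oral dose by gavage. Blood concentrations and urine levels were measured by microbiological assay, and urinary recovery was taken over 0–6 h.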

For series [8], the species on record is Mus musculus. Nature of the series: Percentage of dose recovered after 0-6 hr in the urine of mice was measured. The settings on record: in vivo. The class given is ADME, organism-based. An outline of the steps: as §3
For series [9], the system named is Mus musculus. Nature of the series: Area under curve(AUC) was measured in mice after oral administration. The class given is ADME, organism-based. More on the design: concentration or dose not given beside the values; unit not given here. The settings on record: in vivo. The procedure, abridged:
as §3

Series [10] is described as follows: Half life was measured. The class given is ADME. An outline of the steps:
as §3

As for `N[C@@H](C(=O)N[C@@H]1C(=O)N2C(C(=O)O)=COC[C@H]12)c1ccc(O)cc1`, the MIC amounted to 4 µg/mL (≈ 12 µM) with Escherichia coli [1]; 1 µg/mL (≈ 3 µM) with Streptococcus pneumoniae [3]; 4 µg/mL (≈ 12 µM) in the series on Proteus mirabilis; 2 µg/mL (≈ 6 µM) in the series with Haemophilus influenzae; 1 µg/mL (≈ 3 µM) in the series with Streptococcus pneumoniae [5]; 4 µg/mL (≈ 12 µM) in the series on Escherichia coli [6]. The MIC in the series with Staphylococcus aureus was found to be 1 µg/mL (≈ 3 µM); in the series on Enterococcus faecalis it was 32 µg/mL (≈ 96 µM); in the series with Klebsiella pneumoniae, 8 µg/mL (≈ 24 µM); in the series on Streptococcus pyogenes it was 0.25 µg/mL (≈ 0.75 µM). Moreover, the ED50 with Escherichia coli [2] amounted to 6.2 mg/kg; with Streptococcus pneumoniae [4], 33 mg/kg.

Take `CC1=C(C(=O)O)N2C(=O)[C@@H](NC(=O)[C@H](N)c3ccccc3)[C@H]2SC1` [CEPHALEXIN ANHYDROUS]: the MIC in the series with Proteus mirabilis turned out to be 4 µg/mL (≈ 11.5 µM); in the series with Haemophilus influenzae it was 4 µg/mL (≈ 11.5 µM); in the series on Streptococcus pneumoniae [5], 0.5 µg/mL (≈ 1.44 µM); in the series with Escherichia coli [6], 8 µg/mL (≈ 23 µM); in the series on Staphylococcus aureus, 0.5 µg/mL (≈ 1.44 µM); in the series on Enterococcus faecalis it was 32 µg/mL (≈ 92.1 µM). Also, the MIC in the series with Klebsiella pneumoniae turned out to be 16 µg/mL (≈ 46.1 µM); in the series with Streptococcus pyogenes, 0.5 µg/mL (≈ 1.44 µM).

For `C/C=C/C1=C(C(=O)O)N2C(=O)[C@@H](NC(=O)[C@H](N)c3ccc(O)cc3)[C@H]2CO1` (relative stereo), the MIC in the series with Escherichia coli [1] worked out at 2 µg/mL (≈ 5.36 µM); in the series on Streptococcus pneumoniae [3], 0.03 µg/mL (≈ 0.0804 µM); in the series with Proteus mirabilis, 0.5 µg/mL (≈ 1.34 µM); in the series with Haemophilus influenzae it was 2 µg/mL (≈ 5.36 µM); in the series with Streptococcus pneumoniae [5], 0.03 µg/mL (≈ 0.0804 µM); in the series on Escherichia coli [6] it was 2 µg/mL (≈ 5.36 µM). In addition, the MIC in the series with Staphylococcus aureus stood at 0.25 µg/mL (≈ 0.67 µM); in the series with Enterococcus faecalis it was 1 µg/mL (≈ 2.68 µM); in the series with Klebsiella pneumoniae, 8 µg/mL (≈ 21.4 µM); in the series on Streptococcus pyogenes, 0.016 µg/mL (≈ 0.0429 µM). The ED50 with Escherichia coli [2] was above 50 mg/kg; with Streptococcus pneumoniae [4], 1.8 mg/kg. Also, the peak level in series [7] (Cmax) was 11000 ng/mL. Besides, the “Urinary recovery (% of dose, 0-6 h)” value in the series filed under Mus musculus [8] turned out to be 5%. Also, the AUC in the series with Mus musculus [9] stood at 30. For the same compound, in series [10], the half-life (in general, how long it takes for the measured level to halve) came to 110 min.

`C/C=C\C1=C(C(=O)O)N2C(=O)[C@@H](NC(=O)[C@H](N)c3ccc(O)cc3)[C@H]2CO1` (relative stereo): the MIC with Escherichia coli [1] stood at 2 µg/mL (≈ 5.36 µM); in the series on Streptococcus pneumoniae [3] it was 0.03 µg/mL (≈ 0.0804 µM); in the series on Proteus mirabilis, 1 µg/mL (≈ 2.68 µM); with Haemophilus influenzae it was 2 µg/mL (≈ 5.36 µM); with Streptococcus pneumoniae [5], 0.03 µg/mL (≈ 0.0804 µM); in the series with Escherichia coli [6], 2 µg/mL (≈ 5.36 µM). In addition, the MIC with Staphylococcus aureus came to 0.25 µg/mL (≈ 0.67 µM); with Enterococcus faecalis, 1 µg/mL (≈ 2.68 µM); in the series with Klebsiella pneumoniae, 16 µg/mL (≈ 42.9 µM); in the series on Streptococcus pyogenes, 0.016 µg/mL (≈ 0.0429 µM). Also, the ED50 in the series with Escherichia coli [2] was 19 mg/kg; in the series on Streptococcus pneumoniae [4], 0.3 mg/kg. In addition, in [7], the maximum concentration (Cmax) (usually the highest concentration seen after dosing) is 15000 ng/mL. The “Urinary recovery (% of dose, 0-6 h)” value in the series filed under Mus musculus [8] worked out at 25%. For the same compound, the AUC in the series with Mus musculus [9] worked out at 23. Besides, the half-life in [10] is 52 min.

Regarding `C=CCC1=C(C(=O)O)N2C(=O)[C@@H](NC(=O)[C@H](N)c3ccc(O)cc3)[C@H]2SC1`, in series [7], the highest level (Cmax) was 45000 ng/mL. In the series filed under Mus musculus [8], the “Urinary recovery (% of dose, 0-6 h)” value was 79%. Moreover, the MIC with Proteus mirabilis is 1 µg/mL (≈ 2.57 µM); in the series with Haemophilus influenzae it was 1 µg/mL (≈ 2.57 µM); with Streptococcus pneumoniae [5] it was 0.03 µg/mL (≈ 0.077 µM); in the series with Escherichia coli [6], 4 µg/mL (≈ 10.3 µM); with Staphylococcus aureus, 0.13 µg/mL (≈ 0.334 µM); in the series with Enterococcus faecalis it was 18 µg/mL (≈ 46.2 µM). In addition, the MIC in the series on Klebsiella pneumoniae was found to be 4 µg/mL (≈ 10.3 µM); in the series with Streptococcus pyogenes, 0.016 µg/mL (≈ 0.0411 µM). The AUC in the series with Mus musculus [9] came out at 41. The same compound returned a half-life in series [10] of 34 min.

On to `N[C@@H](C(=O)N[C@@H]1C(=O)N2C(C(=O)O)=C(C3CC3)OC[C@H]12)c1ccc(O)cc1`, for which the MIC was 4 µg/mL (≈ 10.7 µM) in the series with Escherichia coli [1]; 0.03 µg/mL (≈ 0.0804 µM) in the series with Streptococcus pneumoniae [3]; 2 µg/mL (≈ 5.36 µM) with Proteus mirabilis; 8 µg/mL (≈ 21.4 µM) in the series on Haemophilus influenzae; 0.03 µg/mL (≈ 0.0804 µM) in the series with Streptococcus pneumoniae [5]; 4 µg/mL (≈ 10.7 µM) in the series on Escherichia coli [6]. Further, the MIC is 0.25 µg/mL (≈ 0.67 µM) with Staphylococcus aureus, 1 µg/mL (≈ 2.68 µM) in the series with Enterococcus faecalis, 16 µg/mL (≈ 42.9 µM) with Klebsiella pneumoniae and 0.016 µg/mL (≈ 0.0429 µM) in the series on Streptococcus pyogenes. The ED50 was above 50 mg/kg with Escherichia coli [2] and 3.6 mg/kg in the series on Streptococcus pneumoniae [4].

On to `C=CC1=C(C(=O)O)N2C(=O)[C@@H](NC(=O)[C@H](N)c3ccc(O)cc3)[C@H]2SC1`, for which the maximum concentration (Cmax) in [7] came out at 22000 ng/mL. Also, the MIC with Proteus mirabilis is 4 µg/mL (≈ 10.7 µM); in the series with Streptococcus pneumoniae [5], 0.03 µg/mL (≈ 0.0799 µM); in the series on Escherichia coli [6] it was 4 µg/mL (≈ 10.7 µM); with Staphylococcus aureus it was 0.25 µg/mL (≈ 0.666 µM); in the series on Enterococcus faecalis it was 2 µg/mL (≈ 5.33 µM); in the series on Klebsiella pneumoniae, 16 µg/mL (≈ 42.6 µM). Moreover, in the series on Streptococcus pyogenes, the MIC worked out at 0.03 µg/mL (≈ 0.0799 µM). Moreover, in the series with Mus musculus [9], the AUC is reported as 21. In series [10], this compound registered a half-life of 29 min.
